The source made the active and inactive calls.
Tests used:
[1] = target: Sigma non-opioid intracellular receptor 1 (Cavia porcellus, UniProt Q60492); format: cell membranes;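 also: radioligand displacement of [3H]-(+)-pentazocine from guinea pig brain cortex membranes, 120 min incubation, bound radioactivity read by scintillation counting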
[2] = target: T1, Sigma intracellular receptor 2 (Rattus norvegicus, UniProt Q5U3Y7); assay: Displacement of [3H]-di-o-tolylguanidine from sigma2 receptor in rat liver membranes incubated for 120 mins by scintillation counting method; format: cell membranes
T1 sequence (Q5U3Y7 whole entry): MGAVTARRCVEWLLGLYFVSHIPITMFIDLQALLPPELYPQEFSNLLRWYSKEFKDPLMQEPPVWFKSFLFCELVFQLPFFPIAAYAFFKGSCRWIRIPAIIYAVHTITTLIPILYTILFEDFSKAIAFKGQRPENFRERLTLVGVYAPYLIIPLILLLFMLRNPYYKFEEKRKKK

Mu-type opioid receptor [3] = target: T2, Mu-type opioid receptor (Homo sapiens, UniProt P35372); assay: Displacement of [3H]DAMGO from human MOR expressed in CHO-K1 cells membranes after 60 mins by micro beta scintillation counting method; format: cell membranes
T2 sequence (P35372 whole entry): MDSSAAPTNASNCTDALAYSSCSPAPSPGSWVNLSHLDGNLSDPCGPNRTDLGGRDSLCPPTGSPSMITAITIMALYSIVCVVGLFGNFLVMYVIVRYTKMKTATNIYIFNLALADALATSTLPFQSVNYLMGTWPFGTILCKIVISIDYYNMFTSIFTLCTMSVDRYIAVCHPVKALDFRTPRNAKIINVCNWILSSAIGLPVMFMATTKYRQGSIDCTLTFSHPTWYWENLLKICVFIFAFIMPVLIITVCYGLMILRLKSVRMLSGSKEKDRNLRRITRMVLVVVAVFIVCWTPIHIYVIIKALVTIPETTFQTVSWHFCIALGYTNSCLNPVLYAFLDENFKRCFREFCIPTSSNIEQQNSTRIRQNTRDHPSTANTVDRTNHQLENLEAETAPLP
Procedure, shortened: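 Human MOR in CHO-K1 membranes (20 µg) with 1 nM [3H]DAMGO in 50 mM Tris-HCl, 5 mM MgCl2, pH 7.4, 27 °C for 60 min. Test compound at five concentrations; 10 µM naloxone defines nonspecific binding. Filtered, washed thrice with ice-cold 10 mM Tris-HCl, counted by liquid scintillation.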

[4] = target: Delta-type opioid receptor (Homo sapiens, UniProt P41143); assay: Inhibition of DOR (unknown origin)
Delta-type opioid receptor, sequence (P41143 whole entry): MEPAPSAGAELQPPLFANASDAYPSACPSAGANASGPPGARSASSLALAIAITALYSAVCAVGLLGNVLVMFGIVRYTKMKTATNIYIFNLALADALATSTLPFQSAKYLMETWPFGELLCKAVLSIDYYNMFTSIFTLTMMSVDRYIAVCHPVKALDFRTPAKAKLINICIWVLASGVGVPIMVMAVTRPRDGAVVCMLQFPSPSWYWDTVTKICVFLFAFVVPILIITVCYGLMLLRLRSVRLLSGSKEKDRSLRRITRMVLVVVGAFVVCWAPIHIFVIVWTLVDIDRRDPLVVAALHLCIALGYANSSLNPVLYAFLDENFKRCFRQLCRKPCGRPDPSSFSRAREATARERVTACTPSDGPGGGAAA

Mu-type opioid receptor [5] = target: T2, Mu-type opioid receptor; assay: Agonist activity at MOR (unknown origin) by cAMP assay; format: functional
[6] = target: Sodium-dependent noradrenaline transporter (Homo sapiens) (UniProt P23975); assay: Displacement of [3H]nisoxetine from recombinant human norepinephrine transporter at 1 uM after 60 mins by scintillation counting method relative to control
Sodium-dependent noradrenaline transporter (Homo sapiens), sequence (P23975 whole entry): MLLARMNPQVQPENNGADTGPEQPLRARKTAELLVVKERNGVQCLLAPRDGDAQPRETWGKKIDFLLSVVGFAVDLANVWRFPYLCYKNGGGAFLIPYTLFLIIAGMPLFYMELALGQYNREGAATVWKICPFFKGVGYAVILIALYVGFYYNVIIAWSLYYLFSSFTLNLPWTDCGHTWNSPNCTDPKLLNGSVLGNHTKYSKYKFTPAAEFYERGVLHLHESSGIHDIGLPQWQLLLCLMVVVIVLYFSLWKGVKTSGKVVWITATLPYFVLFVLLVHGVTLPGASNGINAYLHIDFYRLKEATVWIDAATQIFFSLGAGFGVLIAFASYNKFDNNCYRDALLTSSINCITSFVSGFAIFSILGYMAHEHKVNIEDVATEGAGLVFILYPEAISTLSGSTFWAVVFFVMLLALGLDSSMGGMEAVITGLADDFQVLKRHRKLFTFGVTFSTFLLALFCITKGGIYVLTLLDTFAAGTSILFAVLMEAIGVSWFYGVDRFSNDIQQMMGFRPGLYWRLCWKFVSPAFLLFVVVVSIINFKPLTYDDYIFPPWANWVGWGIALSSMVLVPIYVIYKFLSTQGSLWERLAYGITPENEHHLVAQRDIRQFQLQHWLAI
Procedure, shortened: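 Human NET-enriched membranes (1 μg), 5 nM [3H]nisoxetine in 50 mM Tris-HCl, 120 mM NaCl, 5 mM KCl, pH 7.4, 1% DMSO final; 60 min at 4 °C; 10 μM desipramine for nonspecific binding. Single 1 μM compound; filtration, displacement of radioligand.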

[7] = target: 5-hydroxytryptamine receptor 1A (Homo sapiens) (UniProt P08908); assay: Displacement of [3H]8-OH-DPAT from human 5HT1A receptor at 1 uM incubated for 2 hrs scintillation counting method relative to control
5-hydroxytryptamine receptor 1A (Homo sapiens), sequence (P08908 whole entry): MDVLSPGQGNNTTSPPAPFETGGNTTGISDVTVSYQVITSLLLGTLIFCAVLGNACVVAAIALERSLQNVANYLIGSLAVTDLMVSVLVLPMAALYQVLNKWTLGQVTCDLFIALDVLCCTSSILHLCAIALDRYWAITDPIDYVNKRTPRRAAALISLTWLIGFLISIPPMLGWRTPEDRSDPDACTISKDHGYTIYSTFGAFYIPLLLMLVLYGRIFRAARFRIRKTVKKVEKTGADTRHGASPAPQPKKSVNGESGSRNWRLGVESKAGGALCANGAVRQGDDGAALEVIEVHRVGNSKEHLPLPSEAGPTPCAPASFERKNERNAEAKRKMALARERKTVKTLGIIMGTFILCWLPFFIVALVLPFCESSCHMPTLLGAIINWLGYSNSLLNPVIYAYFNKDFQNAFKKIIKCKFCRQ
Procedure, shortened: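 Human 5-HT1A-enriched membranes (10 μg), 2 nM [3H]-8-OH-DPAT, 50 mM Tris-HCl/5 mM MgCl2 pH 7.4, 0.1% DMSO final, 2 h at 37 °C; 10 μM 5-HT for nonspecific binding. Compound at 1 μM; radioligand displacement read after GF/C filtration.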

[8] = target: 5-hydroxytryptamine receptor 2B (Homo sapiens) (UniProt P41595); assay: Displacement of [3H]-LSD from recombinant human 5HT2B receptor at 1 uM after 30 mins by scintillation counting method relative to control
5-hydroxytryptamine receptor 2B (Homo sapiens), sequence (P41595 whole entry): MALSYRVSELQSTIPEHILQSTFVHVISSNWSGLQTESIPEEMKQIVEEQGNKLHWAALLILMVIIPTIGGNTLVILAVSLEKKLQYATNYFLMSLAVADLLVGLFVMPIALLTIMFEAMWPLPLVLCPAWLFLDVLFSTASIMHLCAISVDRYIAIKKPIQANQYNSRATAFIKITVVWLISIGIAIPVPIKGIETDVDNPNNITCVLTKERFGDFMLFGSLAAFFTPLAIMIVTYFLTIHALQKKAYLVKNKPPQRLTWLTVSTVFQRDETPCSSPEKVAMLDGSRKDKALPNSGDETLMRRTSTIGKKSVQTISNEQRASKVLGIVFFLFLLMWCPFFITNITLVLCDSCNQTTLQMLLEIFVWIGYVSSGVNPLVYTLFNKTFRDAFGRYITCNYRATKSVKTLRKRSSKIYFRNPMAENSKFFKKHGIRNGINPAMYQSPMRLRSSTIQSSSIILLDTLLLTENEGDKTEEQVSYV
Procedure, shortened: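 Human 5-HT2B-enriched membranes (5 µg), 1 nM [3H]LSD in 50 mM Tris-HCl, 4 mM CaCl2, 1% ascorbic acid, pH 7.4, 0.1% DMSO; 30 min, 37 °C; 50 µM 5-HT for nonspecific binding. Single 1 µM compound concentration; displacement after filtration.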

[9] = target: Histamine H1 receptor (Homo sapiens) (UniProt P35367); assay: Displacement of [3H]pyrilamine from human recombinant histamine H1 receptor at 1 uM after 90 mins by scintillation counting method relative to control
Histamine H1 receptor (Homo sapiens), sequence (P35367 whole entry): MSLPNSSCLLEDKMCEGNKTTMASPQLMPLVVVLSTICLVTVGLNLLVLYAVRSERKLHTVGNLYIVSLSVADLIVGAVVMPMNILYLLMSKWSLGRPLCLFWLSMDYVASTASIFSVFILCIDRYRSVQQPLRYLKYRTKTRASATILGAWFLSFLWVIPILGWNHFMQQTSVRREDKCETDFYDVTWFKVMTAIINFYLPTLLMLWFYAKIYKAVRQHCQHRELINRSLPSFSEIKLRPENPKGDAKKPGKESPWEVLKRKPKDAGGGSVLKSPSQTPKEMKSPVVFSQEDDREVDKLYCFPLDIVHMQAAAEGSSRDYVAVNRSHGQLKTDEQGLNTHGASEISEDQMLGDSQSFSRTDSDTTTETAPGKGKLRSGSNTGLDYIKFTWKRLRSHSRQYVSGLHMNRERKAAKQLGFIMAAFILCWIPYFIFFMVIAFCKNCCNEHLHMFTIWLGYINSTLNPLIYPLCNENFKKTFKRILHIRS
Procedure, shortened: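 Human H1 receptor-enriched membranes (25 μg) with 2.4 nM [3H]pyrilamine in Na+/K+ phosphate buffer pH 7.4, 0.1% DMSO, 90 min, 25 °C; 10 μM triprolidine for nonspecific binding. Single 1 μM test concentration; filtration-based readout of displacement.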

[10] = Drug metabolism in mouse liver microsomes at 1 uM incubated for 1 hr in presence of NADPH by UPLC-MS analysis; format: ADME, Microsome; conditions: read-out: Drug metabolism
Procedure, shortened: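 Liver microsomes, compound 1 µM, 37 °C for 1 h in 50 mM Na/K phosphate pH 7.4, 3 mM MgCl2, NADPH-regenerating system, CYP 0.3 nmol/mL. Aliquots at 0, 10, 20, 40, 60 min quenched with cold acetonitrile, supernatants by UPLC-MS/MS; % parent remaining at end reported. Terfenadine as positive control.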

CYP2D6 = CYP2D6 (Homo sapiens, UniProt P10635); assay: Inhibition of recombinant human CYP2D6 at 1 uM by fluorescence probe substrate-based flurometric analysis; format: ADME
CYP2D6, sequence (P10635 whole entry): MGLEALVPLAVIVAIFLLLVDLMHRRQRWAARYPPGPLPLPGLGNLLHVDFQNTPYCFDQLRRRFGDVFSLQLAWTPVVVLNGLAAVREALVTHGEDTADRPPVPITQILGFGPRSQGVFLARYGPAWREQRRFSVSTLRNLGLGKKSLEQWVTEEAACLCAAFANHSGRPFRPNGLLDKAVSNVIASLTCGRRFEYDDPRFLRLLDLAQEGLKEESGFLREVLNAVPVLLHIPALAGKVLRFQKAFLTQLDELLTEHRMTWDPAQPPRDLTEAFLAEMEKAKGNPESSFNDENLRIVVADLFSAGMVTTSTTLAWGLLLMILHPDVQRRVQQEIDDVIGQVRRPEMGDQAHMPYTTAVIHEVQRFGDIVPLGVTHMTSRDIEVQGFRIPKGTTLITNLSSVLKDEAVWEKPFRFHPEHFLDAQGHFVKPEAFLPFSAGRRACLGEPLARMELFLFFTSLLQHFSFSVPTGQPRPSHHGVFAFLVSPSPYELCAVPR

Mus musculus [11] = assay: Antiallodynic activity in CD-1 mouse model of capsaicin-induced mechanical allodynia assessed as increase in paw withdrawal threshold at 8 mg/kg, sc administered 30 mins before capsaicin addition and measured after 15 mins by von-Frey test; format: functional, organism-based
Procedure, shortened: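 Female CD-1 mice given compound or HPMC vehicle sc 30 min before intraplantar capsaicin (1 µg in 20 µL, 1% DMSO). 15 min later, electronic von Frey punctate stimulus (0.5 g) at least 5 mm from injection site; paw withdrawal latency, three trials 30 s apart, 50 s cutoff. % antiallodynic effect = [(LTD−LTS)/(CT−LTS)]×100; 6-8 mice per group, ANOVA with Bonferroni.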

Mus musculus [12] = assay: Antiallodynic activity in CD-1 mouse model of capsaicin-induced mechanical allodynia assessed as increase in paw withdrawal threshold at 16 mg/kg, sc administered 30 mins before capsaicin addition and measured after 15 mins in presence of sigma1 receptor agonist PRE-084 by von-Frey test; format: functional, organism-based
Procedure, shortened: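 Female CD-1 mice pretreated sc with σ1 agonist PRE-084 (32 mg/kg) 5 min before sc test compound; 30 min later capsaicin 1 µg intraplantar. After 15 min, 0.5 g electronic von Frey stimulus on secondary hyperalgesia area; withdrawal latency averaged over three trials, 50 s cutoff. Effect as % antiallodynia versus HPMC-treated; 6-8 animals, one-way ANOVA plus Bonferroni.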

HepG2 = assay: Cytotoxicity against human HepG2 assessed as reduction in cell viability at 1 to 100 uM after 20 hrs by neutral red uptake assay; format: cell-based; conditions: hepg2, 20 h
Procedure, shortened: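 HepG2 seeded 3 x 10^4/well, 24 h, then 20 h serum-free exposure at 1, 10 or 100 µM. Neutral red 50 µg/mL for 3 h, washed, dye extracted with 50% ethanol/1% acetic acid, OD 550 nm. IC50 assigned as lowest concentration reaching ≥50% cytotoxicity against untreated cells; n = 4 (duplicate, two assays).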

[13] = target: Sodium-dependent dopamine transporter (Homo sapiens) (UniProt Q01959); assay: Displacement of [3H]GBR12935 from human DAT at 1 uM after 120 mins by scintillation counting method relative to control
Sodium-dependent dopamine transporter (Homo sapiens), sequence (Q01959 whole entry): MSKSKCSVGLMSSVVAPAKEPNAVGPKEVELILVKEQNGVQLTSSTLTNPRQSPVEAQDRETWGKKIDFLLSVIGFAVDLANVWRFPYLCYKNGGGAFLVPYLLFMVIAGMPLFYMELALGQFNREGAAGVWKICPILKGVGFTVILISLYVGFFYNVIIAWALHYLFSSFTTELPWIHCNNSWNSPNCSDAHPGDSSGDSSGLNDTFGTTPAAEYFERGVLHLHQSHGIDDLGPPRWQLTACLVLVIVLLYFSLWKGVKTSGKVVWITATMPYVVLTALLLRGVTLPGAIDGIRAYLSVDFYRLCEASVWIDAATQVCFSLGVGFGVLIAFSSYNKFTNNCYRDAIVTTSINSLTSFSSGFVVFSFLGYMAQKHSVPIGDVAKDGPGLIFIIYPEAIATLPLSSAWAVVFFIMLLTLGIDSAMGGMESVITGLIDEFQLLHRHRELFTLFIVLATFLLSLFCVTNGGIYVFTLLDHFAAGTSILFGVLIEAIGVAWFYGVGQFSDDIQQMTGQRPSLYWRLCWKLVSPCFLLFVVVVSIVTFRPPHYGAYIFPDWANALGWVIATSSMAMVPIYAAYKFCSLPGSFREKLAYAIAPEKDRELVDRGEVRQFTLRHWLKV
Procedure, shortened: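 DAT-enriched human membranes (5 µg), 2 nM [3H]GBR12935 in 50 mM Tris-HCl/100 mM NaCl pH 7.4, 0.1% DMSO, 120 min at 4 °C; 10 µM GBR12909 for nonspecific binding. Compound at 1 µM; displacement measured after filtration.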

[14] = Stability of compound in aqueous HCl solution at pH 2 after 24 hrs by HPLC analysis; format: physicochemical; conditions: buffer, pH 2, 24 h
Procedure, shortened: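 Compound (25 μL of 10 mM DMSO stock) added to 1 mL aqueous buffered solution, pH 2 or pH 7.4, stirred 24 h at room temperature, analyzed by HPLC-MS; deemed stable if peak area remained 95–105%.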

Sus scrofa = organism: Sus scrofa; conditions: at 1 µM

Sigma non-opioid intracellular receptor 1, sequence (Q60492 whole entry): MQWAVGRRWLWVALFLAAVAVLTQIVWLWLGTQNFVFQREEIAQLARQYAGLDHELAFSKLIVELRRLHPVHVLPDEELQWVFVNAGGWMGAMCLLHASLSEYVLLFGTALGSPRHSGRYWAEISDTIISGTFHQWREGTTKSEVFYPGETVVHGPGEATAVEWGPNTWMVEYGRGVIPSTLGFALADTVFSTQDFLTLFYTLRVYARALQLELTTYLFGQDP

COc1ccc2c(c1)CCN(CCC(F)Cc1ccccc1)CC2 (configuration not stated)
Ki [1]: 6.6 nM | Ki [2]: 115 nM | Ki (Mu-type opioid receptor [3]): > 1000 nM | Ki [4]: > 1000 nM | EC50 (Mu-type opioid receptor [5]): > 10000 nM | inhibition [6]: < 50% | inhibition [7]: 70% | inhibition [8]: < 50% | inhibition [9]: < 50% | metabolised at 1 h, 1 µM [10]: 100% | inhibition at 1 µM (CYP2D6): 55% | Activity (Mus musculus [11]): Active | Activity (Mus musculus [12]): inactive | Activity (HepG2): Toxic | inhibition [13]: < 50% | Stability [14]: Stable | inhibition (Sus scrofa): 21%
